In ChEMBL document CHEMBL4138044, “Withaferin A induces cell death and differentiation in multiple myeloma cancer stem cells” (Medchemcomm, 2017):
Active and inactive are the calls of the source. No cut-off for these calls is given here.

Key:
[1] = system: Multiple myeloma cancer stem cell; test: Antiproliferative activity against human multiple myeloma cancer stem cells after 72 hrs by MTT assay; assay type: functional, cell-based
How it was run: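 MM-CSCs plated at 5000 cells/well and allowed to adhere 24 h, then exposed to 0–10 μM WFA for 72 h. MTT added for 2 h. Growth taken as absorbance relative to vehicle-control wells ×100. IC50 fitted from at least five concentrations; mean of three independent experiments ± SEM.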

[2] = Cytotoxicity against human RPMI18226 cells assessed as cell viability at 10 uM after 24 hrs by calcein AM/ethidium homodimer staining-based flow cytometric method (reference value: 67.7%); assay type: functional; conditions: RPMI18226, 24 h, read-out: Activity
[3] = system: Multiple myeloma cancer stem cell; test: Cytotoxicity against human multiple myeloma cancer stem cells assessed as cell viability at 2.5 uM after 24 hrs by calcein AM/ethidium homodimer staining-based flow cytometric method (reference value: 95.7%); assay type: functional; conditions: read-out: Activity
[4] = system: Multiple myeloma cancer stem cell; test: Cell cycle arrest in human multiple myeloma cancer stem cells assessed as accumulation at G2/M phase at 2.5 uM […] by FxCycle violet staining-based flow cytometric method (reference value: 22.9%); assay type: functional
How it was run: (§1)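 Cells treated 24 h with vehicle or WFA; MM-CSCs were seeded at 100 000 per well and left to adhere 24 h first, RPMIs seeded at 300 000 per well and treated at once. Floating and adherent cells fixed and permeabilized, adjusted to 10^6 cells/mL in PBS, then stained with FxCycle DNA dye for 30 min at room temperature. Flow cytometry; ≥3 independent experiments, mean ± SEM.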

[5] = system: Multiple myeloma cancer stem cell; test: Induction of morphological changes in human multiple myeloma cancer stem cells assessed as appearance of larger cytoplasmic area at 1.25 uM after 24 hrs by phalloidin/DAPI staining-based assay; assay type: functional
How it was run: (§2)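 MM-CSCs seeded at 5000 cells/well and allowed to adhere 24 h, then treated with increasing WFA for 24 h. Fixed in 4% paraformaldehyde for 10 min, permeabilized with 0.1% Triton X-100 for 5 min, stained with 5 U/mL phalloidin for 20 min and 1 μg/mL DAPI for 5 min at room temperature. Imaged; cell area and circularity quantified; 3 experiments.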

[6] = Cell cycle arrest in human […] cells assessed as accumulation at G2/M phase at 1.25 uM […] by FxCycle violet staining-based flow cytometric method (reference value: 20.2%); assay type: functional; how it was run: as §1
[7] = system: Multiple myeloma cancer stem cell; test: Induction of morphological changes in human multiple myeloma cancer stem cells assessed as cell enlargement at 0.62 uM after 24 hrs by phalloidin/DAPI staining-based assay; assay type: functional; how it was run: as §2
[8] = system: Multiple myeloma cancer stem cell; test: Induction of differentiation of human multiple myeloma cancer stem cells assessed as downregulation of SOX2 mRNA expression at 0.31 to 5 uM after 24 hrs by qPCR method; assay type: functional, cell-based
How it was run: (§3)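 MM-CSCs treated with vehicle or increasing WFA concentrations for 24 h. Relative mRNA levels of the stemness markers then measured; mean ± SEM of 3 independent experiments, one-way ANOVA with Bonferroni test.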

RPMI-8226 (Homo sapiens) [9] = test: Cell cycle arrest in human RPMI-8226 cells assessed as accumulation at S phase at 2.5 uM […] by FxCycle violet staining-based flow cytometric method (reference value: 40.9%)
[10] = Antiproliferative activity against human […] cells after 72 hrs by XTT assay; assay type: functional, cell-based
How it was run: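 RPMI 8226 cells in RPMI 1640 with 10% FBS, plated at 15 000 cells/well and treated immediately with 0–10 μM WFA for 72 h. XTT added for 4 h. Growth as absorbance relative to vehicle control ×100. IC50 fitted from at least five concentrations; mean of three independent experiments ± SEM.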

[11] = system: Multiple myeloma cancer stem cell; test: Cytotoxicity against human multiple myeloma cancer stem cells assessed as dead cells at 10 uM after 24 hrs by calcein AM/ethidium homodimer staining-based flow cytometric method (reference value: 0.7%); assay type: functional
[12] = system: Multiple myeloma cancer stem cell; test: Antimigratory activity in human multiple myeloma cancer stem cells at 2.5 uM after 24 hrs by scratch assay; assay type: functional, cell-based
How it was run: (§4)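 MM-CSCs seeded at 100 000 cells per well, grown 24 h to a confluent monolayer, scratched with a pipette tip and imaged at 0 h. Cells then treated with increasing WFA concentrations for 24 h and the same spot re-imaged. Percent unfilled space = scratch width at 24 h / width at 0 h × 100; recovery = 100 − unfilled. 3 independent experiments.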

[13] = system: Multiple myeloma cancer stem cell; test: Induction of differentiation of human multiple myeloma cancer stem cells assessed as downregulation of MSI2 mRNA expression at 0.31 to 5 uM after 24 hrs by qPCR method; assay type: functional, cell-based; how it was run: as §3
[14] = system: Multiple myeloma cancer stem cell; test: Induction of differentiation of human multiple myeloma cancer stem cells assessed as upregulation of Kit mRNA expression at 0.31 to 5 uM after 24 hrs by qPCR method; assay type: functional, cell-based; how it was run: as §3
[15] = system: Multiple myeloma cancer stem cell; test: Induction of differentiation of human multiple myeloma cancer stem cells assessed as upregulation of CD44 mRNA expression at 0.31 to 5 uM after 24 hrs by qPCR method; assay type: functional, cell-based; how it was run: as §3
Homo sapiens [16] = species: Homo sapiens; test: Induction of apoptosis in human […] cells assessed as decrease in viable cells at 1.25 uM after 24 hrs by annexin V/propidium iodide staining-based flow cytometric method; assay type: functional, cell-based
How it was run: (§5)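 Annexin V/propidium iodide apoptosis staining after 24 h WFA. MM-CSCs adhered 24 h before treatment; RPMIs treated immediately after seeding at 300 000 per well. Floating and adherent cells washed, adjusted to 10^6 cells/mL, stained 15 min at room temperature, flow cytometry separating viable, early and late apoptotic cells; ≥3 independent experiments, mean ± SEM.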

[17] = system: Multiple myeloma cancer stem cell; test: Induction of differentiation of human multiple myeloma cancer stem cells assessed as downregulation of CD166 mRNA expression at 0.31 to 5 uM after 24 hrs by qPCR method; assay type: functional, cell-based; how it was run: as §3
[18] = system: Multiple myeloma cancer stem cell; test: Induction of apoptosis in human multiple myeloma cancer stem cells assessed as increase in late apoptotic cells at 5 uM after 24 hrs by annexin V/propidium iodide staining-based flow cytometric method; assay type: functional; how it was run: as §5
[19] = system: Multiple myeloma cancer stem cell; test: Cytotoxicity against human multiple myeloma cancer stem cells assessed as decrease in cell viability after 24 hrs by calcein AM/ethidium homodimer staining-based flow cytometric method; assay type: functional
[20] = system: Multiple myeloma cancer stem cell; test: Cell cycle arrest in human multiple myeloma cancer stem cells assessed as accumulation at G1 phase at 1.25 uM […] by FxCycle violet staining-based flow cytometric method (reference value: 45.1%); assay type: functional; how it was run: as §1
Homo sapiens [21] = species: Homo sapiens; test: Cytotoxicity against human RPMI18226 cells assessed as decrease in cell viability after 24 hrs by calcein AM/ethidium homodimer staining-based flow cytometric method; assay type: functional
Homo sapiens [22] = species: Homo sapiens; test: Cell cycle arrest in human […] cells assessed as accumulation at sub-G1 phase […] by FxCycle violet staining-based flow cytometric method; assay type: functional; how it was run: as §1
[23] = Cytotoxicity against human RPMI18226 cells assessed as cell viability at 1.25 uM after 24 hrs by calcein AM/ethidium homodimer staining-based flow cytometric method (reference value: 67.7%); assay type: functional; conditions: RPMI18226, 24 h, read-out: Activity
[24] = system: Multiple myeloma cancer stem cell; test: Cell cycle arrest in human multiple myeloma cancer stem cells assessed as accumulation at G1 phase at 0.62 uM […] by FxCycle violet staining-based flow cytometric method (reference value: 45.1%); assay type: functional; how it was run: as §1
[25] = system: Multiple myeloma cancer stem cell; test: Induction of morphological changes in human multiple myeloma cancer stem cells assessed as appearance of epithelial/lymphoblastic-like morphology at 0.62 uM after 24 hrs by phalloidin/DAPI staining-based assay; assay type: functional; how it was run: as §2
[26] = system: Multiple myeloma cancer stem cell; test: Induction of morphological changes in human multiple myeloma cancer stem cells assessed as appearance in spherical shape at 1.25 uM after 24 hrs by phalloidin/DAPI staining-based assay; assay type: functional; how it was run: as §2
Homo sapiens [27] = species: Homo sapiens; test: Induction of apoptosis in human […] cells assessed as increase in late apoptotic cells at 1.25 uM after 24 hrs by annexin V/propidium iodide staining-based flow cytometric method; assay type: functional, cell-based; how it was run: as §5
[28] = Cytotoxicity against human CD34-positive hematopoietic stem cells assessed as decrease in cell viability at 10 uM after 24 hrs by calcein AM/ethidium homodimer staining-based flow cytometric method
[29] = system: Multiple myeloma cancer stem cell; test: Cell cycle arrest in human multiple myeloma cancer stem cells assessed as accumulation at G2/M phase at 1.25 uM […] by FxCycle violet staining-based flow cytometric method (reference value: 22.9%); assay type: functional; how it was run: as §1
[30] = system: Multiple myeloma cancer stem cell; test: Induction of morphological changes in human multiple myeloma cancer stem cells assessed as appearance in circular shape at 0.62 uM after 24 hrs by phalloidin/DAPI staining-based assay; assay type: functional; how it was run: as §2
[31] = Cytotoxicity against human RPMI18226 cells assessed as dead cells at 10 uM after 24 hrs by calcein AM/ethidium homodimer staining-based flow cytometric method (reference value: 21.4%); assay type: functional
[32] = system: Multiple myeloma cancer stem cell; test: Cytotoxicity against human multiple myeloma cancer stem cells assessed as cell viability at 10 uM after 24 hrs by calcein AM/ethidium homodimer staining-based flow cytometric method (reference value: 95.7%); assay type: functional; conditions: read-out: Activity
[33] = Cell cycle arrest in human […] cells assessed as accumulation at sub-G1 phase at 0.62 uM […] by FxCycle violet staining-based flow cytometric method (reference value: 10.8%); assay type: functional; how it was run: as §1
[34] = system: Multiple myeloma cancer stem cell; test: Induction of differentiation of human multiple myeloma cancer stem cells assessed as downregulation of CD151 mRNA expression at 0.31 to 5 uM after 24 hrs by qPCR method; assay type: functional, cell-based; how it was run: as §3
[35] = Cell cycle arrest in human […] cells assessed as accumulation at sub-G1 phase at 2.5 uM […] by FxCycle violet staining-based flow cytometric method (reference value: 10.8%); assay type: functional; how it was run: as §1
[36] = Cytotoxicity against human CD34-positive hematopoietic stem cells assessed as decrease in cell viability at <5 uM after 24 hrs by calcein AM/ethidium homodimer staining-based flow cytometric method
Homo sapiens [37] = species: Homo sapiens; test: Cytotoxicity against human RPMI18226 cells assessed as increase in dead cells at 1.25 uM after 24 hrs by calcein AM/ethidium homodimer staining-based flow cytometric method (reference value: 21.4%); assay type: functional, cell-based
RPMI-8226 (Homo sapiens) [38] = test: Cell cycle arrest in human RPMI-8226 cells assessed as accumulation at S phase at 1.25 uM […] by FxCycle violet staining-based flow cytometric method (reference value: 40.9%)
[39] = system: Multiple myeloma cancer stem cell; test: Antimigratory activity in human multiple myeloma cancer stem cells at 0.62 to 1.25 uM after 24 hrs by scratch assay; assay type: functional, cell-based; how it was run: as §4
[40] = Cell cycle arrest in human […] cells assessed as accumulation at G1 phase at 1.25 uM […] by FxCycle violet staining-based flow cytometric method (reference value: 28.2%); assay type: functional; how it was run: as §1
[41] = system: Multiple myeloma cancer stem cell; test: Cell cycle arrest in human multiple myeloma cancer stem cells assessed as accumulation at G1 phase at 2.5 uM […] by FxCycle violet staining-based flow cytometric method (reference value: 45.1%); assay type: functional; how it was run: as §1
[42] = system: Multiple myeloma cancer stem cell; test: Induction of apoptosis in human multiple myeloma cancer stem cells assessed as decrease in viable cells at 5 uM after 24 hrs by annexin V/propidium iodide staining-based flow cytometric method; assay type: functional; how it was run: as §5
RPMI-8226 (Homo sapiens) [43] = test: Cell cycle arrest in human RPMI-8226 cells assessed as accumulation at S phase at 0.62 uM […] by FxCycle violet staining-based flow cytometric method (reference value: 40.9%)
[44] = Cell cycle arrest in human […] cells assessed as accumulation at sub-G1 phase at 1.25 uM […] by FxCycle violet staining-based flow cytometric method (reference value: 10.8%); assay type: functional; how it was run: as §1
[45] = system: Multiple myeloma cancer stem cell; test: Cytotoxicity against human multiple myeloma cancer stem cells assessed as dying cells at 10 uM after 24 hrs by calcein AM/ethidium homodimer staining-based flow cytometric method (reference value: 3.6%); assay type: functional

CC1=C(CO)C(=O)O[C@@H]([C@@H](C)[C@H]2CC[C@H]3[C@@H]4C[C@H]5O[C@]56[C@@H](O)C=CC(=O)[C@]6(C)[C@H]4CC[C@]23C)C1 [WITHAFERIN A]
IC50 [1]: 650 nM | viability at 10 µM [2]: 8.2% | viability at 2.5 µM [3]: 64.6% | Activity [4]: 61.4% | Activity [5]: Active | Activity [6]: 28.4% | Activity [7]: Active | Activity [8]: Active | Activity (RPMI-8226 (Homo sapiens) [9]): 34% | IC50 [10]: 224 nM | Activity [11]: 56.4% | Activity [12]: Active | Activity [13]: Active | Activity [14]: Active | Activity [15]: Active | Activity (Homo sapiens [16]): Active | Activity [17]: Active | Activity [18]: Active | Activity [19]: Dose-dependent effect | Activity [20]: 15.5% | Activity (Homo sapiens [21]): Dose-dependent effect | Activity (Homo sapiens [22]): Dose-dependent effect | viability at 1.25 µM [23]: 32.1% | Activity [24]: 21.5% | Activity [25]: Active | Activity [26]: Active | Activity (Homo sapiens [27]): Active | Activity [28]: Toxic | Activity [29]: 59.6% | Activity [30]: Active | Activity [31]: 87% | viability at 10 µM [32]: 12.1% | Activity [33]: 15.6% | Activity [34]: Active | Activity [35]: 21.5% | Activity [36]: Non-Toxic | Activity (Homo sapiens [37]): Active | Activity (RPMI-8226 (Homo sapiens) [38]): 29.4% | Activity [39]: inactive | Activity [40]: 19.1% | Activity [41]: 19.5% | Activity [42]: Active | Activity (RPMI-8226 (Homo sapiens) [43]): 31.7% | Activity [44]: 23.1% | Activity [45]: 31.5%
